{"source": "paper PMC6243397", "about": "(ACS Chemical Biology, 2018)", "key": {"[1]": {"test": "Mouse liver microsome stability assay", "type": "in vitro ADME", "settings": "percentage remaining relative to t0"}, "[2]": {"test": "Stability control without microsomes", "type": "physicochemical", "settings": "microsomes replaced with PBS, percentage remaining relative to t0"}, "[3]": {"settings": "cited from earlier work"}, "[4]": {"test": "Assessment of hematological toxicity", "type": "in vivo, mouse", "settings": "single IV dose 125 mg/kg, 7 days post-treatment", "method_in_brief": "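Mice received a single IV dose of 125 mg/kg test compound. Whole blood was collected 7 days post-dose and a complete blood count run per mouse (total WBC, lymphocytes, neutrophils). Four mice per cohort; error is SEM. Groups were compared with control by two-tailed two-sample Student's t test assuming equal variance.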"}, "U87 cells": {"test_system": "U87 cells", "test": "O6-methyldeoxyguanosine quantitation", "type": "cell-based, human", "settings": "100 or 1000 μM, 8 h", "method_in_brief": "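U87 cells were treated with 100 or 1000 μM test compound for 8 h. Genomic DNA was isolated, quantified and hydrolysed to deoxyribonucleosides. O6-methyldeoxyguanosine was quantitated by LC-MS/MS and expressed per 10 μg DNA.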"}, "human GBM cell lines": {"test_system": "human GBM cell lines", "test": "Panel of human GBM cell lines, viability", "type": "cell-based"}, "[5]": {"test": "in vivo blood-brain barrier permeability", "settings": "CD-1 IGS, mouse, brain and serum, iv, 25 mg/kg"}, "[6]": {"test": "Hydrolytic stability in PBS", "type": "physicochemical", "settings": "pH 7.4, t1/2 in PBS, PBS pH 7.4, 37 °C"}}, "note": "Read-outs that look alike come from different tables or passages of the source.", "data": [{"smiles": "Cn1nnc2c(-c3ccccc3)ncn2c1=O", "note": "[Compound 23]", "values": [{"measurement": "stability (2 h, microsomes)", "setting": "[1]", "result": "44 ± 2", "unit": "%"}, {"measurement": "stability (2 h, no microsomes)", "setting": "[2]", "result": "103 ± 5", "unit": "%"}]}, {"smiles": "Cn1nnc2c(C(N)=O)ncn2c1=O", "note": "[TMZ, temozolomide]", "values": [{"measurement": "stability (2 h, microsomes)", "setting": "[1]", "result": "87 ± 6", "unit": "%"}, {"measurement": "half-life in humans", "setting": "[3]; humans", "result": "~2", "unit": "h"}, {"measurement": "half-life in vivo and in aqueous solutions in vitro", "setting": "[3]; in vivo and in aqueous solutions in vitro", "result": "~2", "unit": "h"}, {"measurement": "myelosuppression / white blood cell count", "setting": "[4]", "result": "white blood cell (WBC) depletion relative to control mice"}, {"measurement": "concentration of O6-methylated deoxyguanosine", "setting": "U87 cells", "result": "Dose dependent increases"}, {"measurement": "stability (2 h, no microsomes)", "setting": "[2]", "result": "86 ± 4", "unit": "%"}, {"measurement": "IC50", "setting": "human GBM cell lines; read-out: IC50 in cell lines with negligible MGMT expression", "result": "≤ 50", "unit": "µM"}, {"measurement": "IC50", "setting": "human GBM cell lines; read-out: IC50 in cell lines with significant MGMT expression", "result": "> 300", "unit": "µM"}, {"measurement": "Kp at 5 min", "setting": "[5]", "result": "0.23 ± 0.03"}]}, {"smiles": "CCCCN(CCCC)C(=O)c1ncn2c(=O)n(C)nnc12", "note": "[Compound 7]", "values": [{"measurement": "stability (2 h, microsomes)", "setting": "[1]", "result": "1 ± 1", "unit": "%"}, {"measurement": "stability (2 h, no microsomes)", "setting": "[2]", "result": "98 ± 3", "unit": "%"}]}, {"smiles": "Cc1ncn2c(=O)n(C)nnc12", "note": "[Compound 14]", "values": [{"measurement": "half-life", "setting": "[6]", "result": 40, "unit": "h"}]}, {"smiles": "Cn1nnc2c(Cl)ncn2c1=O", "note": "[Compound 19]", "values": [{"measurement": "stability (2 h, microsomes)", "setting": "[1]", "result": "91 ± 3", "unit": "%"}, {"measurement": "stability (2 h, no microsomes)", "setting": "[2]", "result": "91 ± 1", "unit": "%"}]}, {"smiles": "CCN(CC)C(=O)c1ncn2c(=O)n(C)nnc12", "note": "[Compound 6]", "values": [{"measurement": "stability (2 h, microsomes)", "setting": "[1]", "result": "81 ± 1", "unit": "%"}, {"measurement": "stability (2 h, no microsomes)", "setting": "[2]", "result": "95 ± 2", "unit": "%"}]}]}
